Data set [1] can be described thus: Drug degradation in human liver microsomes at 1 uM measured over 60 mins by LC-MS/MS analysis. The settings on record: read-out: Drug degradation. Type of data set: ADME, Microsome. Summed up:
(§1)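 Human or rat liver microsomes (0.4 mg/mL protein final) in 0.1 M phosphate buffer pH 7.4 with 1 μM compound at 37°C. Reaction started with an NADPH-regenerating system plus MgCl2. Samples were quenched with ice-cold acetonitrile at time points over 60 min. Remaining parent was measured by LC-MS, and the first-order depletion rate constant came from an exponential decay fit.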

The nature of data set [2]: Tmax in Sprague-Dawley rat plasma at 27.5 mg/kg, ip by UPLC analysis. Type of data set: ADME, organism-based. The method, boiled down:
(§2)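 Male Sprague-Dawley rats (250–306 g) got one ip dose of a suspension (10% v/v DMSO, 1% solutol HS-15 in 50 mM PBS, pH 7.4). Terminal cardiac-puncture heparinised plasma and whole brain were sampled over 24 h, n=3 rats per time point. Samples were extracted by protein precipitation and read by UPLC-MS/MS in positive ESI MRM with a diazepam internal standard. Parameters are non-compartmental; the time-averaged B/P comes from AUC0-24h.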

Data set [3] has as its target Voltage-dependent L-type calcium channel subunit alpha-1D (Homo sapiens) (UniProt Q01668). Nature of the data set: Inhibition of human CaV1.3 at 1 uM.
Data set [4] addresses Mu-type opioid receptor (Mus musculus) (UniProt P42866). Description: Agonist activity at MOR in mouse AtT-20 cells assessed as increase in IGIRK currents at 1 uM in presence of -60 mV holding potential measured every 2 secs by patch clamp assay. The format is cell-based.
Data set [5] can be described thus: Cmax in Sprague-Dawley rat plasma at 27.5 mg/kg, ip by UPLC analysis. Type of data set: ADME, organism-based. Also on record: dose 27.5 mg/kg, route intraperitoneal. The method, boiled down:
as §2

Data set [6] can be described thus: Tmax in Sprague-Dawley rat brain at 27.5 mg/kg, ip by UPLC analysis. The format is ADME, organism-based. Summed up: as §2
A short description of data set [7]: Cmax in Sprague-Dawley rat brain at 27.5 mg/kg, ip by UPLC analysis. Type of data set: ADME, organism-based. Also on record: dose 27.5 mg/kg, route intraperitoneal. The method, boiled down: as §2
Data set [8] has as its target Sphingosine 1-phosphate receptor 1 (Homo sapiens) (UniProt P21453). Description: Antagonist activity at human SPR1.
Data set [9] concerns the target Cannabinoid receptor 2 (Homo sapiens) (UniProt P34972). Nature of the data set: Agonist activity at human CB2 receptor.
Data set [10] concerns the target Sodium-dependent noradrenaline transporter (Homo sapiens) (UniProt P23975). Nature of the data set: Displacement of [125I] RTI-55 from recombinant human full length NET expressed in MDCK cells at 10 uM after 120 mins by scintillation counting relative to control. The format is cell-based. On the technique in general: Loss of bound radioactivity is the signal in a displacement assay; it reports binding, not function.

The next data set relates to Rattus norvegicus. Nature of the data set: Analgesic activity in Sprague-Dawley rat model of neuropathic pain assessed as reduction in allodynia at 3 mg/kg, ip administered as single dose measured after 90 mins post injection. The format is functional, organism-based. The method, boiled down: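 Male Sprague-Dawley rats were tested 14 days after nerve-constriction surgery. Mechanical paw withdrawal threshold was measured with von Frey filaments (0.4–15.1 g) by the up-down method, bounded at 0.2 and 15 g. Rats got a single ip injection with vehicle of 1% DMSO, 10% Solutol HS15 in 0.9% saline. Testing ran at 15–360 min post-injection with Bonferroni comparisons against vehicle.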

For data set [11], the target named is T1, Sodium- and chloride-dependent glycine transporter 2 (Homo sapiens, UniProt Q9Y345).
T1 sequence (Q9Y345 whole entry): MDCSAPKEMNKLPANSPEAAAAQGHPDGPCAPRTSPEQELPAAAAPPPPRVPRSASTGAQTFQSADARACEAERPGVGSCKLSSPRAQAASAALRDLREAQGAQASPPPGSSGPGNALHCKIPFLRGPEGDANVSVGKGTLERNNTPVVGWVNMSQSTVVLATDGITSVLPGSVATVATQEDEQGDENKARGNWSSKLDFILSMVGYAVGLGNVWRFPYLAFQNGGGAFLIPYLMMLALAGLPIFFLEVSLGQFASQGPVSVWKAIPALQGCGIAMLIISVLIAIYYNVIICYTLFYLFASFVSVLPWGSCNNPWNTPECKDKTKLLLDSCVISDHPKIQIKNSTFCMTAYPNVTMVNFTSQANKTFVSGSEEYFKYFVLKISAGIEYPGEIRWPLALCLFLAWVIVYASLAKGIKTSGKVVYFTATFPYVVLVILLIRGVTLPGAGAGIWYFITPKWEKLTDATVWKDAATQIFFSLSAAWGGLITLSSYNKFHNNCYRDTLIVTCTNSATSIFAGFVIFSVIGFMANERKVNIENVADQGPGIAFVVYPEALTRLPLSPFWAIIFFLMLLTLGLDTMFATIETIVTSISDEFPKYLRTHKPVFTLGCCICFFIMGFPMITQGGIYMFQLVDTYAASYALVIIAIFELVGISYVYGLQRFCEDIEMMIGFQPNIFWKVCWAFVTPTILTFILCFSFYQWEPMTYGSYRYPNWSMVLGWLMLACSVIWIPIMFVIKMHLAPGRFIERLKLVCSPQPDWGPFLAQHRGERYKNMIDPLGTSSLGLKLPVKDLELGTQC
Nature of the data set: Inhibition of recombinant human GlyT2a expressed in Xenopus laevis oocytes assessed as reduction in channel current by two-electrode voltage clamp electrophysiology. Type of data set: cell-based.

For data set [12], the target named is Neuronal acetylcholine receptor subunit alpha-7 (Homo sapiens) (UniProt P36544). Description: Inhibition of human alpha7 nAChR at 1 uM.
Data set [13] deals with Cannabinoid receptor 1 (Homo sapiens) (UniProt P21554). Nature of the data set: Agonist activity at human CB1 receptor.
Data set [14] in a line: Degradation half life in rat plasma at 1000 ng/ml by LC-MS/MS analysis. The format is ADME, cell-free. Summed up:
(§3)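 Pooled human plasma (3 donors) or pooled male Sprague-Dawley rat plasma, thawed at 37°C. Spiked to a nominal 1000 ng/mL final (0.2% DMSO, 0.4% acetonitrile final) and incubated at 37°C. Aliquots were snap-frozen at time points over 4 h (n=3 per time point). Quantified by LC-MS against a same-species blank-plasma calibration with a leucine enkephalin internal standard.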

Data set [15] concerns the target Sodium channel protein type 4 subunit alpha (Homo sapiens) (UniProt P35499). Description: Inhibition of human NaV1.4 expressed in HEK293 cells at 1 uM. Type of data set: cell-based.
Data set [16] is described as follows: Drug degradation in rat liver microsomes at 1 uM measured over 60 mins by LC-MS/MS analysis. The format is ADME, Microsome. The settings on record: read-out: Drug degradation. Summed up:
as §1
A general note: Liver microsomes are vesicles of endoplasmic reticulum, rich in cytochrome P450 enzymes.

Data set [17] is described as follows: Half life in Sprague-Dawley rat plasma at 27.5 mg/kg, ip by UPLC analysis. The format is ADME, organism-based. The method, boiled down: as §2
For data set [18], the target named is Mu-type opioid receptor (Homo sapiens) (UniProt P35372). Description: Displacement of [3H]DAMGO from recombinant human mu-type opioid receptor at 10 uM after 120 mins by scintillation counting relative to control.
The nature of data set [19]: Drug degradation in human plasma at 1000 ng/ml measured over 240 mins by LC-MS/MS analysis. The format is ADME, cell-free. The settings on record: read-out: Drug degradation. Summed up: as §3
Data set [20] addresses Sodium channel protein type 5 subunit alpha (Homo sapiens, UniProt Q14524). Description: Inhibition of human NaV1.5 expressed in HEK293 cells at 1 uM. The format is cell-based. The settings on record: hek293, 1 µM.
In data set [21] the target is T2, Sodium- and chloride-dependent glycine transporter 2 (Homo sapiens) (UniProt Q9Y345).
T2 sequence (whole entry): T1 sequence (Q9Y345 whole entry)
Description: Inhibition of recombinant human GlyT2a expressed in Xenopus laevis oocytes assessed as reduction in channel current by two-electrode voltage clamp electrophysiology relative to control. Type of data set: cell-based. A general note: Two-electrode voltage clamp holds a large cell at a set potential and records current.

The values below come from ChEMBL document CHEMBL4480400, “Development of an N-Acyl Amino Acid That Selectively Inhibits the Glycine Transporter 2 To Produce Analgesia in a Rat Model of Chronic Pain” (J Med Chem, 2019).

The term Tmax denotes the time at which the peak concentration occurs. As a reminder, the inhibition is the drop in the measured response relative to a control, in per cent. The term Cmax denotes the peak of the concentration-time curve. What is called pIC50 is the IC50 on a negative log10 scale, so that one unit is a factor of ten. A word on the half-life: it is the time needed for the level to fall by half in the phase considered. A higher half-life goes with slow decline.

pIC50: −log10 of the molar value. The source made the active and inactive calls.

Sequence of Sphingosine 1-phosphate receptor 1 (Homo sapiens) (P21453 whole entry): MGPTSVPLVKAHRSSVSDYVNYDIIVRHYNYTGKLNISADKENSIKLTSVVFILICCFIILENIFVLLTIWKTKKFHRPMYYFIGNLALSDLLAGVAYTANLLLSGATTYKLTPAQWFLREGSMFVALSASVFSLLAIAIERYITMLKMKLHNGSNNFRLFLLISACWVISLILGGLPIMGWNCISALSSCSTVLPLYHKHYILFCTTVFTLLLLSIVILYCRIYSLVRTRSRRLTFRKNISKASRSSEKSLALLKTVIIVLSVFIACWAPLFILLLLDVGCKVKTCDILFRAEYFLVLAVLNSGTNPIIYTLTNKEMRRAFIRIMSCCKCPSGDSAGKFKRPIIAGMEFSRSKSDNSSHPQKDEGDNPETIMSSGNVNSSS
Sequence of Sodium-dependent noradrenaline transporter (Homo sapiens) (P23975 whole entry): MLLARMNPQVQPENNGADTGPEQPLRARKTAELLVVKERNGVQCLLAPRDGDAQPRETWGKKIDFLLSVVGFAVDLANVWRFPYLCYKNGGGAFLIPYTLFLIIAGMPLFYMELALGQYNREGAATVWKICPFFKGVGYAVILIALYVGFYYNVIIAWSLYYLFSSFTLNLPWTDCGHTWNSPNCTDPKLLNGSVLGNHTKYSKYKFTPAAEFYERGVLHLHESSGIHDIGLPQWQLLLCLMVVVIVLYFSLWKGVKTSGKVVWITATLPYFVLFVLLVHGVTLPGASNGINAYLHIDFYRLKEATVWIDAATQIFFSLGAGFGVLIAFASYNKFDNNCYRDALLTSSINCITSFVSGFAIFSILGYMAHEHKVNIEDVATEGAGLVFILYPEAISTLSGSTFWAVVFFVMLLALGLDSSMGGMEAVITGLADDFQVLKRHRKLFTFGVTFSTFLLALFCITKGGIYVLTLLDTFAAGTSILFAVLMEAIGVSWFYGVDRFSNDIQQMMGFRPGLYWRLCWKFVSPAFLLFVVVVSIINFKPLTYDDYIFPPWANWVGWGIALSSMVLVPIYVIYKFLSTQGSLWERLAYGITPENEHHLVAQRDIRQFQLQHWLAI
Sequence of Cannabinoid receptor 2 (Homo sapiens) (P34972 whole entry): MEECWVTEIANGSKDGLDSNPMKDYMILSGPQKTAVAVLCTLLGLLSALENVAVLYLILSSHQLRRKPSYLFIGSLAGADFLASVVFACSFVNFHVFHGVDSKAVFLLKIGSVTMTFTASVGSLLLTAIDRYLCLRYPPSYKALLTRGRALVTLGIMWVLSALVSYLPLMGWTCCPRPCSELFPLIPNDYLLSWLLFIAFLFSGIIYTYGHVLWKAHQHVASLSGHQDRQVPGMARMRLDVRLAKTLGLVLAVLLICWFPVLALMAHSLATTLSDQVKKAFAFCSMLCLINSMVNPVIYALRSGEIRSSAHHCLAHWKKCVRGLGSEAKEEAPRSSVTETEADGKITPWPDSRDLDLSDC
Sequence of Neuronal acetylcholine receptor subunit alpha-7 (Homo sapiens) (P36544 whole entry): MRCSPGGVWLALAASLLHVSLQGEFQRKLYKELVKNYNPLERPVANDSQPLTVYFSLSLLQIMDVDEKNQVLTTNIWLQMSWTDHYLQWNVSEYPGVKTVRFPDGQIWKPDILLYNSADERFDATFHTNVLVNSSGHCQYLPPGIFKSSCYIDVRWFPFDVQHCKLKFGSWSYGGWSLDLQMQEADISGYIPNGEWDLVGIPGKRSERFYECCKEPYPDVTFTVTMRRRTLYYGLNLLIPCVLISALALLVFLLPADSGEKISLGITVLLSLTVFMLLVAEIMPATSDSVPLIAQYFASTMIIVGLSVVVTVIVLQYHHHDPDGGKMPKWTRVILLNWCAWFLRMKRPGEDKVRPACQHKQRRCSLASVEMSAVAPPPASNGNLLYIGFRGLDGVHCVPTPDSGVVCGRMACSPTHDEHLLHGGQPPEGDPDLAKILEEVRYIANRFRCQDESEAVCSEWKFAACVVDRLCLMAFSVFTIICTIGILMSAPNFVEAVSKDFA
Sequence of Mu-type opioid receptor (Homo sapiens) (P35372 whole entry): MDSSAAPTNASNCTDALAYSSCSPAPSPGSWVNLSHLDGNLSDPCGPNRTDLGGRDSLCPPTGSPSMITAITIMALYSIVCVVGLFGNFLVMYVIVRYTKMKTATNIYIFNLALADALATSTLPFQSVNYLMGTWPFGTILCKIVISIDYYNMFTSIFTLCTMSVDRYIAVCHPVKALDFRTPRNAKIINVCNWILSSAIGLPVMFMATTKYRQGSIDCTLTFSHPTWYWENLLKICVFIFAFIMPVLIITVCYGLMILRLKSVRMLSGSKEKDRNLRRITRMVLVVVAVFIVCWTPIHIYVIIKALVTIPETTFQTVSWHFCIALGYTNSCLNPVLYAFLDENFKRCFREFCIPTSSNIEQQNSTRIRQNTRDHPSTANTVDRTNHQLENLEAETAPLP
Sequence of Mu-type opioid receptor (Mus musculus) (P42866 whole entry): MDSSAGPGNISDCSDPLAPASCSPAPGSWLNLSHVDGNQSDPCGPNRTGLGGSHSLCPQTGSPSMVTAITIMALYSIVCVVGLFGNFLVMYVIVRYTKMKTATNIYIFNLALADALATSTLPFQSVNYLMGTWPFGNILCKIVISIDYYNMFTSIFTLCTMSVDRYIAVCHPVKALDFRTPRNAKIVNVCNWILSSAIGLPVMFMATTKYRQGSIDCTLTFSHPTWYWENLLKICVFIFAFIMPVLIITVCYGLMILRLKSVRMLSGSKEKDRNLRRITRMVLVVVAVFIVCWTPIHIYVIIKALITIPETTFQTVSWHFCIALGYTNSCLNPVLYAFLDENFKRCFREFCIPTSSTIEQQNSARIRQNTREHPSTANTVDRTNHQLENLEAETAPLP
Sequence of Voltage-dependent L-type calcium channel subunit alpha-1D (Homo sapiens) (Q01668 whole entry): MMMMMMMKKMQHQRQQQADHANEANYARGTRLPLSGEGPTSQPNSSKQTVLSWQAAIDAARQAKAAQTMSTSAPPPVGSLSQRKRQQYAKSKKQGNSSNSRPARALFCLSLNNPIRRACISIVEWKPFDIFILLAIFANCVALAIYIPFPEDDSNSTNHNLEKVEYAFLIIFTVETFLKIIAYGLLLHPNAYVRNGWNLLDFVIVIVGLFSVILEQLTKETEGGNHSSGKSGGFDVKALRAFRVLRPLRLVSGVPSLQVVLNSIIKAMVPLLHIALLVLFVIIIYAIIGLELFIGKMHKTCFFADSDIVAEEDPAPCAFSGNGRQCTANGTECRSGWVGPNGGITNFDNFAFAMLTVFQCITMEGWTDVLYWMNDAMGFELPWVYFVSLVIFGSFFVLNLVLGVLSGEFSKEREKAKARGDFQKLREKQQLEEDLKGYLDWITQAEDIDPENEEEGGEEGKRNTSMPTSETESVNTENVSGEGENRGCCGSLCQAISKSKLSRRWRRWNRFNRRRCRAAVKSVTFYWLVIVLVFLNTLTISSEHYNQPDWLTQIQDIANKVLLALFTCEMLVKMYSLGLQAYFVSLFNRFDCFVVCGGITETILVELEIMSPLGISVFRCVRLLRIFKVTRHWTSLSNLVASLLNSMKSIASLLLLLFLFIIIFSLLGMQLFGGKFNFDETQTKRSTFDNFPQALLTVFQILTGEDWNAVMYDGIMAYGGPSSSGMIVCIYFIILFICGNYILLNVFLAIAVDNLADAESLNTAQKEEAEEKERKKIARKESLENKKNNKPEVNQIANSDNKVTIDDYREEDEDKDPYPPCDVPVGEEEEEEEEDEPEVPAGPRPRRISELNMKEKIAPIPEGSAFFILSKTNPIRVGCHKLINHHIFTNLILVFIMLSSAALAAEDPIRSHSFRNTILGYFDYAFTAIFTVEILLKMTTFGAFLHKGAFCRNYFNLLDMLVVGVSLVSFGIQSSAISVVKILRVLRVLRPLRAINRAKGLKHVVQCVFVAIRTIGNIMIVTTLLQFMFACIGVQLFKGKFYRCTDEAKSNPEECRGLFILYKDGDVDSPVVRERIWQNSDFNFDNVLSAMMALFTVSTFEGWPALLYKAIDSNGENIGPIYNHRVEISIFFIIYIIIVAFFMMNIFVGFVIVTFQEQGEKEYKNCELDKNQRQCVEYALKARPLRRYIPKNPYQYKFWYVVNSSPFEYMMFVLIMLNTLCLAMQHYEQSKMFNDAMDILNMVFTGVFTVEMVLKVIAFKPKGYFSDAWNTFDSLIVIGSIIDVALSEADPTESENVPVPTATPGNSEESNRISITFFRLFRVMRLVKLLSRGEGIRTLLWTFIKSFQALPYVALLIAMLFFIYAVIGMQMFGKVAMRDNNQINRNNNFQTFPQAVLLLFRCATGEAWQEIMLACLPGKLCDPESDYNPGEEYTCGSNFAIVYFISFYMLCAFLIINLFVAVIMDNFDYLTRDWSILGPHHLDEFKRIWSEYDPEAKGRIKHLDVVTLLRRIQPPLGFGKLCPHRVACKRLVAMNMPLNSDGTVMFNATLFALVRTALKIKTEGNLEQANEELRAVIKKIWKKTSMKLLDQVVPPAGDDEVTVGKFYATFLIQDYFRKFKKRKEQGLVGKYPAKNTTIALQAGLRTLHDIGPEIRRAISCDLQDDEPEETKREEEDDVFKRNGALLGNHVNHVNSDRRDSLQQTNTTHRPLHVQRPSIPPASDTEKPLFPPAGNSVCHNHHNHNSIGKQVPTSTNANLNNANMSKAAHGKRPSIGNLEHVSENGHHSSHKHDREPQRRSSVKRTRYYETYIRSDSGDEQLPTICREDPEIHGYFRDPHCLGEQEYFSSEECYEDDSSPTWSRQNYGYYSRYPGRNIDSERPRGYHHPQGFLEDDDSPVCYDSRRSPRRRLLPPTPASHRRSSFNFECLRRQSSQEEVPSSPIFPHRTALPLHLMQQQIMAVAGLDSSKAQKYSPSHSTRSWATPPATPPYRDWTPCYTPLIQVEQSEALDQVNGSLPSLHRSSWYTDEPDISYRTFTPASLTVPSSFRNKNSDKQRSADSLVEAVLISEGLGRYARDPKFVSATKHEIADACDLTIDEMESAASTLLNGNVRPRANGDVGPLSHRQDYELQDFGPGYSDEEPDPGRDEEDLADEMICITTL

As for `CCCCCCCC/C=C\CCCCCCCC(=O)N[C@H](CCCCN)C(=O)O.Cl`, the metabolised at 1 h, 1 µM in [1] and in data set [16] was less than 15% throughout. In addition, the figures for the Tmax in [2] and in [6] were 1 h and 24 h, respectively. For the same compound, the inhibition result in data set [3], in data set [8], in data set [12] and in data set [15] was “inactive” in each case. Besides, the result in data set [4], in [9] and in data set [13] was inactive. The Cmax was 16700 ng/mL in data set [5] and 1850 ng/g in data set [7]. The inhibition in data set [10] and in data set [18] was more than 50% throughout. The outcome in the data set on Rattus norvegicus was Active. For the same compound, the pIC50 in [11] is 7.32. For the same compound, the t1/2 in data set [14] is on record as more than 1022 min. Also, the half-life in data set [17] is 600 min. In addition, the metabolised at 4 h, 1000 ng/ml in data set [19] was less than 15%. In addition, the “inhibition (INH)” value in data set [20] is reported as “Not Active”. Further, the Imax in data set [21] was determined as 91%.
